The values below come from ChEMBL document CHEMBL3817763, “Exploration of GGTase-I substrate requirements. Part 2: Synthesis and biochemical analysis of novel saturated geranylgeranyl diphosphate analogs” (Bioorg Med Chem Lett, 2016).

The source made the active and inactive calls. No cut-off for these calls is given here.

The target in series [1] is T1, Geranylgeranyl transferase type I (Homo sapiens) (UniProt P49354+P53609). In words: Activity at recombinant GGTase1 (unknown origin) using dansyl-GCVLL as co-substrate assessed as protein prenylation at 5 uM incubated for 1.5 hrs by spectrofluorometric method. Summed up:
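Preliminary single-point screen: analog diphosphate 5 µM with 5 µM dansyl-GCVLL and 50 nM GGTase-I; continuous fluorescence read at 1.5 h. Result is given as relative fluorescence increase, normalized to GGPP (1.5 h) set to 1.0. Mean ± SD, n = 3.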

The target of series [2] is T1, Geranylgeranyl transferase type I (Homo sapiens). In words: Ratio of Kcat to Km for recombinant GGTase1 (unknown origin) using dansyl-GCVLL as co-substrate assessed as protein prenylation by spectrofluorometric method relative to GGPP.
The target of series [3] is T2, Protein farnesyltransferase (Homo sapiens) (UniProt P49354+P49356). In words: Ratio of Kcat to Km for recombinant FTase (unknown origin) using dansyl-GCVLS as co-substrate assessed as protein prenylation by spectrofluorometric method relative to FPP. In kind it is protein-complex assay.
In series [4] the target is T2, Protein farnesyltransferase (Homo sapiens). The series can be described thus: Activity at recombinant FTase (unknown origin) using dansyl-GCVLS as co-substrate assessed as protein prenylation at 5 uM incubated for 1.5 hrs by spectrofluorometric method. Format: protein-complex assay. The method in brief:
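Preliminary single-point screen: analog diphosphate 5 µM with 5 µM dansyl-GCVLS and 50 nM FTase; continuous fluorescence read at 1.5 h. Result is given as relative fluorescence increase, normalized to FPP (5 µM, 1.5 h) set to 1.0. Mean ± SD, n = 3.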

For another series, the species on record is Homo sapiens. The series can be described thus: Ratio of Kcat/Km for recombinant FTase (unknown origin) to Kcat/Km for recombinant GGTase1 (unknown origin).
In series [5] the test system is CC(C)=CCCCCCCCCCC/C(C)=C/COP(=O)(O)OP(=O)(O)O. In words: (§1) Ratio of Kcat to Km for recombinant GGTase1 (unknown origin) using dansyl-GCVLL as co-substrate assessed as protein prenylation by spectrofluorometric method. Particulars: Homo sapiens.
Series [6] has as its system CCCCCCCCCCCC/C(C)=C/COP(=O)(O)OP(=O)(O)O. Described as §1. Particulars: Homo sapiens.
Series [7] concerns C/C(=C\CC/C(C)=C/COP(=O)(O)OP(=O)(O)O)CC/C=C(\C)CCCC(C)C. Described as §1. Particulars: Homo sapiens.
Series [8] has as its system CCCCCCCCCCC/C(C)=C/COP(=O)(O)OP(=O)(O)O. The series is described as §1. To be noted: Homo sapiens.
For series [9], the system named is CC(C)=CCCCCCCCCC/C(C)=C/COP(=O)(O)OP(=O)(O)O. The series is described as §1. To be noted: Homo sapiens.
The test system of series [10] is CCCCCCCCCCCCC/C(C)=C/COP(=O)(O)OP(=O)(O)O. The series is described as §1. Particulars: Homo sapiens.
Series [11] concerns CC(C)=CCC/C(C)=C/CC/C(C)=C/CC/C(C)=C/COP(=O)(O)OP(=O)(O)O. Described as §1. Particulars: Homo sapiens.
Series [12] relates to CCCCCCCCC/C(C)=C/CC/C(C)=C/COP(=O)(O)OP(=O)(O)O. The series is described as §1. Particulars: Homo sapiens.
In series [13] the test system is CCCCCCC/C(C)=C/CC/C(C)=C/COP(=O)(O)OP(=O)(O)O. The description is as §1. To be noted: Homo sapiens.
In series [14] the test system is CCCCCCCC/C(C)=C/CC/C(C)=C/COP(=O)(O)OP(=O)(O)O. The description is as §1. To be noted: Homo sapiens.
The subject of series [15] is C/C(=C\COP(=O)(O)OP(=O)(O)O)CC/C=C(\C)CCCC(C)CCCC(C)C. The series is described as §1. Particulars: Homo sapiens.
Series [16] has as its system CC(C)=CCCCCCCCCCC/C(C)=C/COP(=O)(O)OP(=O)(O)O. The series can be described thus: (§2) Ratio of Kcat to Km for recombinant FTase (unknown origin) using dansyl-GCVLS as co-substrate assessed as protein prenylation by spectrofluorometric method. In kind it is protein-complex assay. To be noted: Homo sapiens.
The test system of series [17] is CCCCCCCCCCCC/C(C)=C/COP(=O)(O)OP(=O)(O)O. The series is described as §2. To be noted: Homo sapiens. Format: protein-complex assay.
Series [18] relates to CCCCCCCCCCC/C(C)=C/COP(=O)(O)OP(=O)(O)O. The description is as §2. Format: protein-complex assay. Particulars: Homo sapiens.
The subject of series [19] is CCCCCC/C(C)=C/CC/C(C)=C/COP(=O)(O)OP(=O)(O)O. The description is as §2. In kind it is protein-complex assay. To be noted: Homo sapiens.
Series [20] relates to CC(C)=CCCCCCCCCC/C(C)=C/COP(=O)(O)OP(=O)(O)O. The description is as §2. Format: protein-complex assay. Particulars: Homo sapiens.
The subject of series [21] is CCCCCCCCCCCCC/C(C)=C/COP(=O)(O)OP(=O)(O)O. The description is as §2. Format: protein-complex assay. To be noted: Homo sapiens.
Series [22] relates to CCCCCCCCC/C(C)=C/CC/C(C)=C/COP(=O)(O)OP(=O)(O)O. Described as §2. Format: protein-complex assay. To be noted: Homo sapiens.
Series [23] deals with CCCCCCC/C(C)=C/CC/C(C)=C/COP(=O)(O)OP(=O)(O)O. The series is described as §2. Format: protein-complex assay. Particulars: Homo sapiens.
In series [24] the test system is CCCCCCCC/C(C)=C/CC/C(C)=C/COP(=O)(O)OP(=O)(O)O. The description is as §2. To be noted: Homo sapiens. Format: protein-complex assay.
The subject of series [25] is C/C(=C\COP(=O)(O)OP(=O)(O)O)CC/C=C(\C)CCCC(C)CCCC(C)C. The series is described as §2. Particulars: Homo sapiens. In kind it is protein-complex assay.
Series [26] relates to CC(C)=CCC/C(C)=C/CC/C(C)=C/COP(=O)(O)OP(=O)(O)O. The description is as §2. In kind it is protein-complex assay. To be noted: Homo sapiens.

Consider `CCCCCCCCCCCCC/C(C)=C/COP(=O)(O)OP(=O)(O)O`, for which the result in [1] and in [4] was Active. Besides, the Ratio was 0.16 in series [2] and 0.09 in [3].
On to `C/C(=C\CC/C(C)=C/COP(=O)(O)OP(=O)(O)O)CC/C=C(\C)CCCC(C)C`, for which the outcome in [1] and in series [4] was Active. For the same compound, the Ratio in series [2] turned out to be 0.17.
Consider `CCCCCCC/C(C)=C/CC/C(C)=C/COP(=O)(O)OP(=O)(O)O`, for which the result in series [1] and in series [4] was Active. Further, the Ratio in the series filed under Homo sapiens was found to be 0.22; in series [2], 0.85; in series [3], 0.15.
Consider `CC(C)=CCCCCCCCCC/C(C)=C/COP(=O)(O)OP(=O)(O)O`, for which the result in [1] and in series [4] was Active. Also, the results for the Ratio in series [2] and in series [3] were 0.02 and 0.15, respectively.
As for `CC(C)=CCCCCCCCCCC/C(C)=C/COP(=O)(O)OP(=O)(O)O`, the result in series [1] and in [4] was Active. In addition, the Ratio was 0.5 in series [2] and 0.15 in [3].
For `CCCCCCCC/C(C)=C/CC/C(C)=C/COP(=O)(O)OP(=O)(O)O`, the outcome in series [1] and in [4] was Active. The Ratio amounted to 0.44 in the series filed under Homo sapiens, 0.58 in [2] and 0.21 in series [3].
Regarding `C/C(=C\COP(=O)(O)OP(=O)(O)O)CC/C=C(\C)CCCC(C)CCCC(C)C` (stereo not drawn), the result in [1] and in series [4] was Active. Further, the Ratio in [2] was 0.03; in series [3], 0.05.
Consider “Geranylgeranyl transferase type I (Homo sapiens) (from UniProt P49354+P53609)”, for which the kcat/Km in series [5] worked out at 1.9 ×10⁴ /M/s; in series [6], 8.9 ×10² /M/s; in series [7], 6.3 ×10³ /M/s; in [8], 3.2 ×10³ /M/s; in [9] it was 9 ×10² /M/s; in [10], 6.2 ×10³ /M/s. The kcat/Km stood at 3.78 ×10⁴ /M/s in series [11]; 3.6 ×10⁴ /M/s in series [12]; 3.2 ×10⁴ /M/s in series [13]; 2.2 ×10⁴ /M/s in [14]; 1.2 ×10³ /M/s in [15].
With “Protein farnesyltransferase (Homo sapiens) (from UniProt P49354+P49356)”, the kcat/Km in series [16] was 7.1 ×10³ /M/s; in [17], 1.1 ×10⁴ /M/s; in [18] it was 8.3 ×10³ /M/s; in series [19] it was 1.6 ×10⁴ /M/s; in [20], 6.8 ×10³ /M/s; in series [21], 4.1 ×10³ /M/s. Moreover, the kcat/Km in series [22] was 3.3 ×10⁴ /M/s; in series [23], 7.1 ×10³ /M/s; in series [24] it was 9.7 ×10³ /M/s; in [25], 3.5 ×10³ /M/s; in series [26], 4.6 ×10⁴ /M/s.
For `CCCCCC/C(C)=C/CC/C(C)=C/COP(=O)(O)OP(=O)(O)O`, the outcome in [1] and in series [4] was Active. Also, the Ratio in series [3] was found to be 0.35.
`CCCCCCCCCCCC/C(C)=C/COP(=O)(O)OP(=O)(O)O`: the result in series [1] and in series [4] was Active. Also, the Ratio in the series listed under Homo sapiens amounted to 12; in series [2] it was 0.02; in series [3], 0.24.
As for `CCCCCCCCCCC/C(C)=C/COP(=O)(O)OP(=O)(O)O`, the result in series [1] and in series [4] was Active. Moreover, the Ratio in the series filed under Homo sapiens is 2; in series [2], 0.08; in series [3], 0.18.
In the case of `CCCCCCCCC/C(C)=C/CC/C(C)=C/COP(=O)(O)OP(=O)(O)O`, the outcome in [1] and in series [4] was Active. Besides, the results for the Ratio in series [2] and in series [3] were 0.95 and 0.72, respectively.
